Source: ChEMBL document CHEMBL1147804, “3,4-Fused cyclohexyl sulfones as gamma-secretase inhibitors” (Bioorg Med Chem Lett, 2006)

Key:
[1] = Stability assessed as liver microsomal turnover in rat at 1 uM; format: ADME, Microsome; conditions: liver microsomes, read-out: Stability
Method in brief: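 Compound at 1 μM was incubated with rat liver microsomal protein (5 mg/mL) plus NADPH at 37 °C for 20 min. Percentage of parent remaining was quantified by LC–MS.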

[2] = biological target: Gamma-secretase; assay: Inhibition of gamma secretase; format: protein-complex assay, Homo sapiens
[3] = system: Mus musculus; assay: Plasma concentration for reduction of DEA-extractable brain beta amyloid in orally dosed APP-YAC mouse after 4 hrs relative to control; format: ADME, organism-based
Method in brief: (§1)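 APP-YAC transgenic mice were dosed orally with a dose-response titration, with vehicle and a positive-control γ-secretase inhibitor as references. At 4 h post-dose, DEA-extractable brain Aβ was measured alongside plasma and brain drug levels. EC50 is the plasma or brain concentration giving a 50% cut in brain Aβ. ED50 is the oral dose reaching those levels.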

[4] = system: Mus musculus; assay: Brain concentration for reduction of DEA-extractable brain beta amyloid in orally dosed APP-YAC mouse after 4 hrs relative to control; format: ADME, organism-based; method in brief: as §1
[5] = Brain to plasma ratio for reduction of DEA-extractable brain beta amyloid in orally dosed APP-YAC mouse after 4 hrs; format: ADME, organism-based; conditions: po
[6] = system: Mus musculus; assay: Reduction of DEA-extractable brain beta amyloid in orally dosed APP-YAC mouse after 4 hrs; format: ADME, organism-based; conditions: po; method in brief: as §1
[7] = Bioavailability in rat; format: ADME, organism-based; conditions: in vivo
[8] = Half life in rat; format: ADME, organism-based; conditions: in vivo

metabolised at 1 µM [1]	IC50 [2]	Structure (SMILES)	further results
46%	0.4 nM	CCN1C[C@@H]2C[C@](c3cc(F)ccc3F)(S(=O)(=O)c3ccc(Cl)cc3)CC[C@@H]2NS1(=O)=O (racemic)	–
63%	1.17 nM	CCCN1C[C@@H]2C[C@](c3cc(F)ccc3F)(S(=O)(=O)c3ccc(Cl)cc3)CC[C@@H]2NS1(=O)=O (racemic)	–
68%	0.26 nM	O=S1(=O)N[C@H]2CC[C@@](c3cc(F)ccc3F)(S(=O)(=O)c3ccc(Cl)cc3)C[C@H]2CN1C1CCC1 (racemic)	–
9%	6.18 nM	O=S1(=O)NC[C@@H]2C[C@](c3cc(F)ccc3F)(S(=O)(=O)c3ccc(Cl)cc3)CC[C@@H]2N1 (racemic)	–
–	0.04 nM	O=S1(=O)NC[C@@H]2C[C@](c3cc(F)ccc3F)(S(=O)(=O)c3ccc(Cl)cc3)CC[C@@H]2N1C1CC1 (racemic)	EC50 [3]: 104 nM; EC50 [4]: 20 nM; Kp at 4 h [5]: 0.16; ED50 [6]: 11.4 mg/kg
–	–	CS(=O)(=O)NCC1CCCC(c2cc(F)ccc2F)(S(=O)(=O)c2ccc(Cl)cc2)C1 (stereo not drawn)	bioavailability [7]: 31%; half-life [8]: 1.1 h
7%	0.06 nM	CCC1C[C@@H]2C[C@](c3cc(F)ccc3F)(S(=O)(=O)c3ccc(Cl)cc3)CC[C@@H]2NS1(=O)=O (single isomer, unassigned)	EC50 [3]: 380 nM; EC50 [4]: 88 nM; Kp at 4 h [5]: 0.18; ED50 [6]: 2.8 mg/kg
20%	0.08 nM	CC1C[C@@H]2C[C@](c3cc(F)ccc3F)(S(=O)(=O)c3ccc(Cl)cc3)CC[C@@H]2NS1(=O)=O (single isomer, unassigned)	–
15%	1.39 nM	CC(C)(C)N1C[C@@H]2C[C@](c3cc(F)ccc3F)(S(=O)(=O)c3ccc(Cl)cc3)CC[C@@H]2NS1(=O)=O (racemic)	–
–	0.41 nM	CC(C)N1C[C@@H]2C[C@](c3cc(F)ccc3F)(S(=O)(=O)c3ccc(Cl)cc3)CC[C@@H]2NS1(=O)=O (racemic)	–
14%	0.19 nM	O=S1(=O)N[C@H]2CC[C@@](c3cc(F)ccc3F)(S(=O)(=O)c3ccc(Cl)cc3)C[C@H]2CN1C1CC1 (racemic)	–
17%	0.9 nM	CN1C[C@@H]2C[C@](c3cc(F)ccc3F)(S(=O)(=O)c3ccc(Cl)cc3)CC[C@@H]2NS1(=O)=O (racemic)	–
32%	0.24 nM	CCCC1C[C@@H]2C[C@](c3cc(F)ccc3F)(S(=O)(=O)c3ccc(Cl)cc3)CC[C@@H]2NS1(=O)=O (single isomer, unassigned)	–
15%	0.76 nM	CCC1C[C@@H]2C[C@](c3cc(F)ccc3F)(S(=O)(=O)c3ccc(Cl)cc3)CC[C@@H]2CS1(=O)=O (single isomer, unassigned)	EC50 [3]: 761 nM; EC50 [4]: 327 nM; Kp at 4 h [5]: 0.41; ED50 [6]: 3.9 mg/kg
